What was measured:
[1] = biological target: Sodium-dependent serotonin transporter (Homo sapiens, UniProt P31645); assay: Binding affinity for serotonin transporter
Method in brief: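 Human platelet membranes (50 µg protein) in 50 mM Tris-HCl pH 7.4 with 120 mM NaCl and 5 mM KCl. Competition against [3H]paroxetine (0.5 nM), 60 min at 25 °C. Nonspecific binding defined with imipramine (1 µM). Filtration over 0.1% PEI-presoaked GF/B, washed with incubation buffer. Sigmoidal fit of specific binding; Ki via Cheng-Prusoff.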

[2] = biological target: T1, Alpha-2C adrenergic receptor (Homo sapiens, UniProt P18825); assay: Binding affinity for alpha-2C adrenergic receptor
T1 sequence (P18825 whole entry): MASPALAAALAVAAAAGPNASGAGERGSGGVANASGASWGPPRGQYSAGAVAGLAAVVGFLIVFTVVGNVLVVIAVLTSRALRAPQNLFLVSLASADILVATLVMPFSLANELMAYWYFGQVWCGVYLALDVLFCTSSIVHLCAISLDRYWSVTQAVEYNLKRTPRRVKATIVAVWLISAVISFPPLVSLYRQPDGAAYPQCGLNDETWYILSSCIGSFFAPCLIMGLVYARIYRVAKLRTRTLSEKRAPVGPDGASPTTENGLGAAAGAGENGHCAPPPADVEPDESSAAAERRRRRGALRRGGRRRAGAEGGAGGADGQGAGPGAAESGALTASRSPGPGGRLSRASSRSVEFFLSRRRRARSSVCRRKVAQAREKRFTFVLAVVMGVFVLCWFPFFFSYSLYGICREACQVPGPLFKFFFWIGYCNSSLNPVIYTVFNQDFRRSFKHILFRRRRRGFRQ
Method in brief: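 Human alpha2C receptor stably expressed in CHO cell membranes (5-10 µg protein) in 25 mM glycylglycine, pH 7.6. Competition against [3H]rauwolscine (1 nM), 30 min at 25 °C. Nonspecific binding defined with spiroxatrine (1 µM). Rapid filtration over GF/B, washed with ice-cold 50 mM Tris-HCl pH 8.0, scintillation counting. Sigmoidal curves fitted; Ki by Cheng-Prusoff.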

Chain of Sodium-dependent serotonin transporter (P31645 whole entry): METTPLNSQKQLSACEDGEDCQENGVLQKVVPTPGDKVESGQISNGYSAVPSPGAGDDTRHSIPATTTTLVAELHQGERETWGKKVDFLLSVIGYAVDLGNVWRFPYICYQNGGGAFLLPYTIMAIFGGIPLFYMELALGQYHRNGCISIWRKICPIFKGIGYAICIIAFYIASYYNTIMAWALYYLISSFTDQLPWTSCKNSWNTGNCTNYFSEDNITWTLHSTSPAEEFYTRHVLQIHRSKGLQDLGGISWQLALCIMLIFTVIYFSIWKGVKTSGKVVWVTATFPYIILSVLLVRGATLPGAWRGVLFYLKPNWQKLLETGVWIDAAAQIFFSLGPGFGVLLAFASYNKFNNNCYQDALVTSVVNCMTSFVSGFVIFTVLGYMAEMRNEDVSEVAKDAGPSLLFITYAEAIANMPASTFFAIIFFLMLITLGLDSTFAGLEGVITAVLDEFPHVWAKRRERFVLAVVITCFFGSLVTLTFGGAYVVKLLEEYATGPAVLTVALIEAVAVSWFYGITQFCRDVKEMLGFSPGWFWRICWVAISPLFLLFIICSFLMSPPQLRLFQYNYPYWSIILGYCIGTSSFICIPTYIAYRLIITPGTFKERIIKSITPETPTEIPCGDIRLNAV

| Compound | Ki [1] | Ki [2] |
| --- | --- | --- |
| C/C(=C\c1ccccc1)CN1CCN(C[C@@H]2ON=C3c4ccc(OCCN(C)C)cc4OC[C@H]32)CC1 | 3.5 nM | – |
| COc1cc2c(cc1OC)C1=NO[C@@H](CN3CCN(Cc4ccc5ncccc5c4)CC3)[C@@H]1CN2 | 22 nM | > 1000 nM |
| CCNC(=O)N1C[C@@H]2C(=NO[C@H]2CN2CCN(C/C=C/c3ccccc3)CC2)c2ccccc21 | 23 nM | 2.7 nM |
| COc1cc2c(cc1OC)C1=NO[C@@H](CN3CCN(Cc4ccc(Cl)cc4)CC3)[C@@H]1CN2 | 151 nM | 23 nM |
| C1=C[C@@H]2C(=NO[C@H]2CN2CCN(C/C=C/c3ccccc3)CC2)c2ccccc21 | 106 nM | 112 nM |
| C/C(=C\c1ccccc1)CN1CCN(C[C@@H]2ON=C3c4ccc(OC(=O)C(C)(C)C)cc4OC[C@H]32)CC1 | 12 nM | 1.6 nM |
| C/C(=C\c1ccccc1)CN1CCN(C[C@@H]2ON=C3c4ccc(O)cc4OC[C@H]32)CC1 | 3.6 nM | – |
| COc1cc2c(cc1OC)C1=NO[C@@H](CN3CCN(C/C(C)=C/c4ccccc4)CC3)[C@@H]1CN2 | 8.9 nM | 0.1 nM |
| C/C(=C\c1ccccc1)CN1CCN(C[C@@H]2ON=C3c4ccc(OC(=O)C5CC5)cc4OC[C@H]32)CC1 | 26 nM | 0.3 nM |
| CCOCCOCCOc1ccc2c(c1)OC[C@@H]1C2=NO[C@H]1CN1CCN(C/C(C)=C/c2ccccc2)CC1 | 17 nM | 0.2 nM |
| COc1cc2c(cc1OC)C1=NO[C@@H](CN3CCN(C/C=C/c4ccccc4)CC3)[C@@H]1CN2 | 9.7 nM | 5.4 nM |
| C(=C\c1ccccc1)/CN1CCN(C[C@@H]2ON=C3c4ccccc4NC[C@H]32)CC1 | 84 nM | 15 nM |
| COc1ccc2c(c1)C=C[C@@H]1C2=NO[C@H]1CN1CCN(Cc2ccc3ccccc3c2)CC1 | 1.4 nM | 6.3 nM |
| COc1cc2c(cc1OC)N(C)C[C@@H]1C2=NO[C@H]1CN1CCN(CCCC(C)=Cc2ccccc2)CC1 | 104 nM | 4 nM |
| CCOC(=O)N1C[C@@H]2C(=NO[C@H]2CN2CCN(C/C=C/c3ccccc3)CC2)c2ccccc21 | 2.6 nM | 9.8 nM |
| C=CC(=O)Oc1ccc2c(c1)OC[C@@H]1C2=NO[C@H]1CN1CCN(C/C(C)=C/c2ccccc2)CC1 | 41 nM | 0.5 nM |
| C(=C\c1ccccc1)/CN1CCN(C[C@@H]2ON=C3c4ccccc4OC[C@H]32)CC1 | – | 1.7 nM |
| COc1cc2c(cc1OC)C1=NO[C@@H](CN3CCN(CCOc4ccc(F)cc4)CC3)[C@@H]1CN2 | 154 nM | 1.6 nM |
| C/C(=C\c1ccccc1)CN1CCN(C[C@@H]2ON=C3c4ccc(OC5CCCC5)cc4OC[C@H]32)CC1 | 56 nM | 0.5 nM |
| COCCOc1ccc2c(c1)OC[C@@H]1C2=NO[C@H]1CN1CCN(C/C(C)=C/c2ccccc2)CC1 | 4.5 nM | 0.03 nM |
| CC(=O)N1C[C@@H]2C(=NO[C@H]2CN2CCN(CCC/C=C/c3ccccc3)CC2)c2ccccc21 | 61 nM | 11 nM |
| COc1cc2c(cc1OC)C1=NO[C@@H](CN3CCN(Cc4ccc5ccccc5c4)CC3)[C@@H]1CN2 | 1.5 nM | 12 nM |
| CC(=O)Oc1ccc2c(c1)OC[C@@H]1C2=NO[C@H]1CN1CCN(C/C(C)=C/c2ccccc2)CC1 | 7.7 nM | 0.2 nM |
| C/C(=C\c1ccccc1)CN1CCN(C[C@@H]2ON=C3c4ccc(OC(=O)c5ccncc5)cc4OC[C@H]32)CC1 | 13 nM | 0.5 nM |
| c1ccc2c(c1)NC[C@@H]1C2=NO[C@H]1CN1CCN(Cc2ccc3ccccc3c2)CC1 | 0.5 nM | 9.6 nM |
| COc1ccc2c(c1)C=C[C@@H]1C2=NO[C@H]1CN1CCN(C/C=C/c2ccccc2)CC1 | 7.3 nM | 3.9 nM |
| COCC(=O)Oc1ccc2c(c1)OC[C@@H]1C2=NO[C@H]1CN1CCN(C/C(C)=C/c2ccccc2)CC1 | 5.7 nM | 0.2 nM |
| COc1ccc2c(c1)OC[C@@H]1C2=NO[C@H]1CN1CCN(C/C(C)=C/c2ccccc2)CC1 | – | 0.2 nM |
| CN1C[C@@H]2C(=NO[C@H]2CN2CCN(C/C=C/c3ccccc3)CC2)c2ccccc21 | 16 nM | 4.5 nM |

Source: ChEMBL document CHEMBL1142735, “Discovery of a new series of centrally active tricyclic isoxazoles combining serotonin (5-HT) reuptake inhibition with alpha2-adrenoceptor blocking activity” (J Med Chem, 2005)
